Assay results from publication PMC8842656 (Journal of Experimental Pharmacology, 2022).
Read-outs that look alike come from different tables or passages of the source.

What was measured:
[1] = Single dose pharmacokinetic study, oral gavage, blood by LC/MS/MS; assay type: in vivo, rat
Outline: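 Two groups of 6 Sprague-Dawley rats (3 males and 3 females each), 6–8 weeks old, received a single oral gavage of test compound at 500 or 1000 mg/kg, suspended in 2% carboxymethylcellulose. Blood was drawn at 5, 10, 15, 30, 45 min and 1, 2, 4, 6, 24 h. Compound was measured by LC/MS/MS, and t1/2, Tmax and Cmax were derived from mean (n=6) profiles.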

Long-term = assay type: in vivo, rat; details: 100 mg/kg/day oral, day 28
Outline: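 Sprague-Dawley rats (3 males and 3 females) were dosed with test compound by oral gavage at 100 mg/kg/day for 28 days, suspended in 2% carboxymethylcellulose. On day 28 the animals were anesthetized and blood was sampled from 5 min to 24 h after dosing. Compound was quantified by LC/MS/MS, and Cmax and Tmax were taken from the mean (n=6) concentration-time profile.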

[2] = 500 mg/kg oral and 20 mg/kg i.v., blood at 2 and 6 hours; cited from earlier work
Sprague-Dawley (SD) rats [3] = experiment: 28-day toxicology evaluation within long-term PK study, oral gavage once daily; assay type: in vivo, rat; details: 100 mg/kg/day oral
Outline: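 Male and female Sprague-Dawley rats, 6–8 weeks old (250–350 g), 3+3 per group, received 2% carboxymethylcellulose vehicle or test compound suspended in it at 100 mg/kg/day by oral gavage for 28 days. Adverse events, body weight and daily food intake were tracked. Terminal hematology and serum biochemistry, gross necropsy, and histopathology of heart, lungs, liver, kidney, spleen and colon followed. Two-tailed Student's t-test versus vehicle, p<0.05.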

Sprague-Dawley (SD) rats [4] = experiment: 5-day maximum tolerated dose; assay type: in vivo, rat
Outline: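 Thirty Sprague-Dawley rats, 60–65 days old (276–300 g), viral-antibody free, formed 5 groups of 3 males and 3 females. They received 2% carboxymethylcellulose vehicle or test compound suspended in it at 50, 100, 500 or 1000 mg/kg/day by oral gavage once daily for 5 days. Mortality, body weight and food intake were monitored. Terminal hematology, clinical chemistry and necropsy followed, with control and high-dose organs sectioned. Two-tailed Student's t-test, p<0.05.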

[5] = tested on: LPS-induced experimental periodontal disease; details: rats, oral, 28 days, doses 0, 1, 5, 10 and 30 mg/kg; cited from earlier work
[6] = oral dose of 2g/kg; cited from earlier work
[7] = humans, cited from earlier work
[8] = 28-Day PK Study, compared to placebo-treated controls
[9] = 50-1000 mg/kg/day oral, 5 days, both sexes

`O=C(/C=C/c1ccc(O)cc1)C(C(=O)/C=C/c1ccc(O)cc1)C(=O)Nc1ccccc1` [CMC2.24] showed a Serum half-life ([1]; oral administration) of 10 h, a Cmax in blood ([1]; single oral dose 500 mg/kg) of 8 ng/mL and a Tmax ([1]; single oral dose 500 mg/kg) of 0.75 h. The Cmax in blood ([1]; single oral dose 1000 mg/kg) was 6.7 ng/mL, the Tmax ([1]; single oral dose 1000 mg/kg) was 0.75 h and the “Peak blood concentration (Cmax)” value (Long-term) was 0.2 ng/mL. For the same compound, the Tmax (Long-term) was 4 h, the “Bioavailability based on blood analysis” value [2] was “poor bioavailability” and the Adverse events (Sprague-Dawley (SD) rats [3]; 28 days) was “no adverse events were reported”. The “Mean body weight vs placebo treated controls” value (Sprague-Dawley (SD) rats [3]; 28 days, both sexes) was “no significant differences”, the “Hematological & Serological parameters” value (Sprague-Dawley (SD) rats [3]; [8]) was “No change observed” and the “Histology of organs (Heart, Lungs, Spleen, Liver, Kidney, Colon)” value (Sprague-Dawley (SD) rats [3]; [8]) was “Normal Histology Observed”. For the same compound, the “Daily food consumption and adverse events” value (Sprague-Dawley (SD) rats [4]; [9]) was “no difference”, the “Mean body weight vs placebo treated controls” value (Sprague-Dawley (SD) rats [4]; [9]) was “did not show significant differences” and the “Highest dose found safe (MTD not demonstrated)” value (Sprague-Dawley (SD) rats [4]; oral, one week of treatment) was at least 1000 mg/kg. The “Minimum effective dose to inhibit inflammation and alveolar bone resorption” value [5] was 1 mg/kg/day.

For `COc1cc(C=CC(=O)CC(=O)C=Cc2ccc(O)c(OC)c2)ccc1O` [curcumin, 1,7-bis-(4-hydroxy-3-methoxyphenyl)-1,6-heptadiene-3,5-dione], the Cmax [6] is listed as 1350 ± 230 ng/mL, the “Time of Cmax” value [6] is listed as 0.75 h and the Cmax in serum ([7]; oral dose of 10 g/kg) is listed as 50.5 ng/mL. The “Time of Cmax” value ([7]; oral dose of 10 g/kg) was 4 h, the Cmax in serum ([7]; oral dose of 12 g/kg) was 57.6 ng/mL and the “Time of Cmax” value ([7]; oral dose of 12 g/kg) was 2 h.
